How the values were obtained:
[1] = target: Muscarinic acetylcholine receptor M3 (Homo sapiens, UniProt P20309); assay: Displacement of [3H]NMS from recombinant human M3 receptor expressed in CHO-K1 cells after 16 hrs by SPA method; type: cell-based
Procedure, shortened: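 Nonspecific binding defined with atropine 1 µM; eight total-binding replicates per plate. Incubated at room temperature at least 16 h to equilibrium before counting; n ≥ 2.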

[2] = Half life in guinea pig lung administered via intratracheal instillation at 1 ug/kg by HPLC-MS analysis; type: ADME, tissue-based, Cavia porcellus; conditions: inhaled or intranasal, 0.001 mg/kg
Procedure, shortened: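 Halothane-anaesthetised guinea pigs given 1 μg/kg by intratracheal instillation. Lungs collected at 0.25-24 h after barbiturate overdose, homogenised in phosphate buffer and added to ice-cold methanol. Supernatant analysed by mass spectrometry/HPLC.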

[3] = Plasma protein binding in human; type: ADME, cell-free; conditions: read-out: PPB (converted)
Cavia porcellus [4] = assay: Inhibition of methacholine-induced bronchoconstriction in Dunkin-Hartley guinea pig administered via intratracheal/intranasal after 2 to 4 hrs relative to control; type: functional; conditions: inhaled or nasal
Procedure, shortened: (§1)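 Dunkin-Hartley guinea pigs dosed in 0.9% saline by intratracheal or intranasal microsprayer under halothane. At 2, 4, 24 or 48 h, animals were terminally anaesthetised with pentobarbitone and ventilated at 60 breaths/min, 2 mL tidal volume. Peak respiratory resistance measured after IV methacholine 10 μg/kg. Percent inhibition calculated against a time-matched vehicle group. For duration, dosing was at the ED80 dose, measured or predicted from trachea potency.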

[5] = Intrinsic clearance in human liver microsomes; type: ADME; conditions: read-out: CLH
[6] = target: Muscarinic acetylcholine receptor M3 (Cavia porcellus, UniProt Q8VH26); assay: Antagonist activity at M3 receptor in Dunkin-Hartley guinea pig trachea assessed as inhibition of methacholine-induced airway smooth muscle contraction after 1 to 4 hrs; conditions: read-out: pA2 (converted)
Muscarinic acetylcholine receptor M3 (Cavia porcellus, UniProt Q8VH26), sequence (Q8VH26 whole entry): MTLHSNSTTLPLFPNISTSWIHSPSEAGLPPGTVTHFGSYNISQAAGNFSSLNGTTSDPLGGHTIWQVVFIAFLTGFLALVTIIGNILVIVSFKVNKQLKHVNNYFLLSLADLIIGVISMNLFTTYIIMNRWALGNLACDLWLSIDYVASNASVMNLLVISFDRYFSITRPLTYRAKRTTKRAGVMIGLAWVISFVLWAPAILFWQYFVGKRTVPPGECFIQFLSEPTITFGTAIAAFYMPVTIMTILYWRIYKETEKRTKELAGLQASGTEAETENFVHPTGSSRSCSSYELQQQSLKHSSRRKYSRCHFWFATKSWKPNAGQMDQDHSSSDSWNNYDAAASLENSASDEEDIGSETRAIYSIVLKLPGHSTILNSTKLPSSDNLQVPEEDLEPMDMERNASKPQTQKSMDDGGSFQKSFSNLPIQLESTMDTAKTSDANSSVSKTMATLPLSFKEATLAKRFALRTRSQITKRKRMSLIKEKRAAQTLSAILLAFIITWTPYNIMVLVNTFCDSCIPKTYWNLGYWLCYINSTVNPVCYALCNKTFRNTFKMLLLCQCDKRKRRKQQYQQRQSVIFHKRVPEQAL
Procedure, shortened: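 Isolated guinea pig tracheal rings equilibrated 1 h, re-tensioned to 1 g, primed with methacholine, then a cumulative methacholine curve (3 × 10^-9 to 3 × 10^-5 M). Vehicle or compound equilibrated 1 or 4 h before a second curve (3 × 10^-9 to 1 × 10^-3 M final). Isometric force as % of curve-1 maximum. pA2 calculated from vehicle and test A50 values; n = 2.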

Cavia porcellus [7] = assay: Inhibition of methacholine-induced bronchoconstriction in Dunkin-Hartley guinea pig administered via intratracheal/intranasal after 24 hrs relative to control; type: functional; procedure, shortened: as §1
Cavia porcellus [8] = assay: Toxicity in guinea pig assessed as reduction of pilocarpine-induced salivation administered via intranasal administered for 4 hrs followed by pilocarpine challenge measured every 5 mins for 15 mins; type: organism-based
Procedure, shortened: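 Compound or vehicle given intranasally under halothane. At 4 h, animals were anaesthetised with urethane and the mouth dried with gauze for 5 min. Baseline saliva taken on a pre-weighed pad over 5 min. Pilocarpine 0.6 mg/kg given subcutaneously, then pads replaced every 5 min for 15 min and saliva quantified by pad weight gain.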

[9] = Therapeutic index, ratio of ED80 for methacholine-induced bronchoconstriction in Dunkin-Hartley guinea pig to EC50 for reduction of pilocarpine-induced salivation in guinea pig; type: organism-based, Cavia porcellus; conditions: in vivo, read-out: TI
Cavia porcellus [10] = assay: Inhibition of methacholine-induced bronchoconstriction in Dunkin-Hartley guinea pig administered via intratracheal/intranasal after 48 hrs relative to control; type: functional; procedure, shortened: as §1

Muscarinic acetylcholine receptor M3 (Homo sapiens, UniProt P20309), sequence (P20309 whole entry): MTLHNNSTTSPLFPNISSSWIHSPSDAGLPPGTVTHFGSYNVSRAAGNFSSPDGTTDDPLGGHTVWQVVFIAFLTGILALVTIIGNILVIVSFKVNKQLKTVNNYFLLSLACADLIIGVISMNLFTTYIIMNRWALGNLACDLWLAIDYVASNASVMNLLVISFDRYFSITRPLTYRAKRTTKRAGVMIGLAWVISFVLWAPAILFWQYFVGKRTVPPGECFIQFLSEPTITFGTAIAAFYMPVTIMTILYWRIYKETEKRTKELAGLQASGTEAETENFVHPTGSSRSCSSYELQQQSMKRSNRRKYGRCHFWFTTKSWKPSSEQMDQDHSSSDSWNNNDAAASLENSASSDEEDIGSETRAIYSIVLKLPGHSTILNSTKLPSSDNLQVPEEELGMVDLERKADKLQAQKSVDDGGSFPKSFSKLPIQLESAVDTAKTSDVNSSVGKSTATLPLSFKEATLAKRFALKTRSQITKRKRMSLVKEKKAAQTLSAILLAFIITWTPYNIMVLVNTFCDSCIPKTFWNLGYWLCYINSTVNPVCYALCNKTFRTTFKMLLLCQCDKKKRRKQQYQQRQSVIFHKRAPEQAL

Row | Compound | IC50 [1] [nM] | half-life [2] [h] | fraction unbound [3] | ED80 (Cavia porcellus [4]) [µg/kg] | microsomal CLint [5] [µL/min/mg] | Kb [6] [nM] | inhibition (INH) (Cavia porcellus [7]) [%] | EC50 (Cavia porcellus [8]) [µg/kg] | selectivity ratio [9] | inhibition (INH) (Cavia porcellus [10]) [%]
1 | Cc1cc(CCC[N+]23CCC(CC2)[C@@H](OC(=O)C2(C4=CC=CC4)CCCCCC2)C3)ccn1 | < 0.0316 | 43.7 | 0.03 | 1 | 135 | 0.158 | 0 | – | – | –
2 | O=C(C[N+]12CCC(CC1)[C@@H](OC(=O)C1(C3=CC=CC3)CCCCCC1)C2)Nc1ccc(Cl)nn1 | 0.2 | 56.7 | 0.04 | 3 | – | 0.2 | 89 | > 30 | ≥ 10 | –
3 | O=C(O[C@H]1C[N+]2(Cc3cc(-c4ccccc4)on3)CCC1CC2)C1(C2=CC=CC2)CCCCCC1 | 0.0794 | 12.1 | 0.005 | – | 79 | 3.16 | – | – | – | –
4 | O=C(O[C@H]1C[N+]2(CCc3ccccc3)CCC1CC2)C1(C2=CC=CC2)CCCCCC1 | 0.0794 | – | 0.007 | – | 105 | 0.316 | – | – | – | –
5 | O=C(C[N+]12CCC(CC1)[C@@H](OC(=O)C1(C3=CC=CC3)CCCCCC1)C2)Nc1cccc(F)c1 | 0.126 | – | 0.003 | – | 17 | 3.16 | – | – | – | –
6 | O=C(O[C@H]1C[N+]2(Cc3nc4ccccc4o3)CCC1CC2)C1(C2=CC=CC2)CCCCCC1 | 0.1 | 13 | 0.023 | – | 78 | 0.158 | – | > 10 | – | –
7 | C[N+]1(C)[C@@H]2C[C@@H](OC(=O)C(O)(c3cccs3)c3cccs3)C[C@H]1[C@@H]1O[C@@H]12.O.[Br-] [TIOTROPIUM BROMIDE] | – | – | – | 0.3 | – | – | >80 | < 0.3 | – | 69
8 | O=C(C[N+]12CCC(CC1)[C@@H](OC(=O)C1(C3=CC=CC3)CCCCCC1)C2)Nc1cncc(Cl)n1 | 0.1 | – | 0.015 | – | 51 | 0.501 | – | – | – | –
9 | O=C(O[C@H]1C[N+]2(Cc3nc(-c4ccccc4)no3)CCC1CC2)C1(C2=CC=CC2)CCCCCC1 | 0.158 | 17 | 0.01 | 3 | 102 | 0.398 | – | – | – | 0
10 | O=C(C[N+]12CCC(CC1)[C@@H](OC(=O)C1(C3=CC=CC3)CCCCCC1)C2)Nc1ccon1 | < 0.0631 | 19 | 0.18 | 1 | 150 | 0.02 | 0 | > 10 | – | –
11 | O=C(O[C@H]1C[N+]2(CCOCc3ccccc3)CCC1CC2)C1(C2=CC=CC2)CCCCCC1 | 0.126 | – | 0.03 | – | 120 | 3.98 | – | – | – | –
12 | O=C(O[C@H]1C[N+]2(Cc3nnc(-c4ccccc4)o3)CCC1CC2)C1(C2=CC=CC2)CCCCCC1 | 0.316 | 22 | 0.035 | 3 | 97 | 0.2 | – | > 30 | – | 0
13 | O=C(O[C@H]1C[N+]2(Cc3cc(-c4ccccc4)no3)CCC1CC2)C1(C2=CC=CC2)CCCCCC1 | 0.251 | 16.5 | 0.01 | 3 | 63 | 0.316 | – | > 30 | – | 0
14 | O=C(O[C@H]1C[N+]2(CCCc3ccncc3)CCC1CC2)C1(c2cccs2)CCCCCC1 | 0.0501 | – | 0.06 | – | 55 | 0.1 | – | – | – | –
15 | Cc1cc(NC(=O)C[N+]23CCC(CC2)[C@@H](OC(=O)C2(C4=CC=CC4)CCCCCC2)C3)no1 | 0.158 | 26.6 | 0.03 | 3 | 26 | 0.251 | 56 | > 30 | ≥ 10 | –
16 | O=C(C[N+]12CCC(CC1)[C@@H](OC(=O)C1(C3=CC=CC3)CCCCCC1)C2)Nc1cccnn1 | 0.158 | 42.4 | 0.1 | – | 70 | 0.0794 | – | > 10 | – | –
17 | O=C(C[N+]12CCC(CC1)[C@@H](OC(=O)C1(C3=CC=CC3)CCCCCC1)C2)Nc1ccccn1 | 0.158 | 25.6 | 0.04 | 1 | 55 | 0.398 | – | > 30 | ≥ 10 | 84
18 | Cc1ccc(CCC[N+]23CCC(CC2)[C@@H](OC(=O)C2(C4=CC=CC4)CCCCCC2)C3)cn1 | 0.158 | 19.2 | 0.05 | – | 77 | – | – | – | – | –
19 | O=C(O[C@H]1C[N+]2(CCCc3nc4ccccc4o3)CCC1CC2)C1(C2=CC=CC2)CCCCCC1 | – | 9.3 | 0.04 | – | – | – | – | – | – | –
20 | Cc1ccc(CC[N+]23CCC(CC2)[C@@H](OC(=O)C2(C4=CC=CC4)CCCCCC2)C3)s1 | 0.0631 | – | 0.01 | – | 130 | 0.316 | – | – | – | –
21 | O=C(O[C@H]1C[N+]2(CCCc3ccncc3)CCC1CC2)C1(C2=CC=CC2)CCCCCC1 | < 0.0398 | 19 | 0.12 | 1 | 57 | 0.126 | 0 | – | – | –
22 | O=C(O[C@H]1C[N+]2(CCc3cccc(Cl)c3)CCC1CC2)C1(C2=CC=CC2)CCCCCC1 | < 0.0398 | – | 0.005 | – | 72 | 0.251 | – | – | – | –
23 | O=C(O[C@H]1C[N+]2(CCOc3ccccc3)CCC1CC2)C1(C2=CC=CC2)CCCCCC1 | 0.158 | – | 0.04 | – | 106 | 0.398 | – | – | – | –
24 | O=C(O[C@H]1C[N+]2(CCCOc3ccccc3)CCC1CC2)C1(C2=CC=CC2)CCCCCC1 | 0.0631 | 10.2 | 0.085 | 3 | 75 | 0.794 | 31 | – | – | –
25 | NC(=O)C[N+]12CCC(CC1)[C@@H](OC(=O)C1(C3=CC=CC3)CCCCCC1)C2 | 0.2 | 11.4 | 0.18 | – | 19 | 0.0794 | – | – | – | –
